Measured values taken from ChEMBL document CHEMBL1781895, “Lipid-like sulfoxides and amine oxides as inhibitors of mast cell activation” (Eur J Med Chem, 2011).

What was measured:
[1] = Cytotoxicity at rat RBL2H3 cells assessed as maximum tolerated concentration by lactate dehydrogenase release assay; format: cell-based; settings: RBL-2H3 cells, read-out: Activity
[2] = system: RBL-2H3; experiment: Inhibition of anti-DNP-IgE-induced degranulation in rat RBL2H3 cells assessed as beta-hexosaminidase release at 25 uM after 30 mins by fluorescence assay; format: functional; settings: RBL-2H3, 0.5 h
Procedure, shortened: (§1)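 RBL-2H3 cells grown in 70% MEM with Earle's salts/20% RPMI 1640/10% FBS/2 mM L-glutamine, sensitised overnight with anti-DNP IgE ([…]), washed in Tyrode's buffer, preincubated 1 h at 37 °C with or without compound, then challenged with DNP-HSA for 15 min. Supernatant β-hexosaminidase read with 4-methylumbelliferyl-N-acetyl-β-D-glucosaminide (2.5 mM, citrate, 30 min, 37 °C), fluorescence 365/440 nm; duplicate aliquots.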

[3] = system: RBL-2H3; experiment: Inhibition of anti-DNP-IgE-induced degranulation in rat RBL2H3 cells assessed as beta-hexosaminidase release after 30 mins by fluorescence assay; format: functional, cell-based; settings: RBL-2H3, 0.5 h; procedure, shortened: as §1

IC50 [3] | SMILES | MNTC [1] | inhibition at 25 µM [2]
– | CCCCCCCCCCCC[S+]([O-])c1ccccc1[S+](C)[O-] (configuration not stated) | 100 µM | 72%
– | CCCCCCCCCCCCCCCCCCCCc1ccc(S(N)(=O)=O)cc1 | – | 12%
– | CCCCCCCCCCCC[S+](C)[O-] (configuration not stated) [DODECYL METHYL SULFOXIDE] | 100 µM | 66%
10.7 µM | CCCCCCCCCCCCC1[S+]([O-])CCC[S+]1[O-] (configuration not stated) | 100 µM | 80%
10.6 µM | CCCCCCCCCCCCCC[N+](C)(C)[O-] | 100 µM | 95%
– | CCCCCCCCCCCC[S+]([O-])c1ccccc1O (configuration not stated) | 100 µM | 30%
– | CCCCCCCCCCCC[S+]([O-])CC[S+]([O-])CC (configuration not stated) | 100 µM | 51%
– | CCCCCCCCCCCC[S+]([O-])C1CCCCC1OC(C)=O (configuration not stated) | 100 µM | 73%
– | CCCCCCCCCCCC[S+]([O-])[C@@H]1CCCC[C@H]1O (relative stereo) | 100 µM | 69%
– | CCCCCCCCCCCCCCCCC(C(=O)O)C(O)(CC(=O)O)C(=O)O (configuration not stated) | – | 36%
– | CCCCCCCCCCCC[N+](C)(C)[O-] | – | 40%
– | CCCCCCCCCCCCCCCC(=O)OC[C@H](O)[C@H]1OC(=O)C(O)=C1O [ASCORBYL PALMITATE] | – | 38%
